Measurements reported in ChEMBL document CHEMBL3351576, “Five new quassinoids and cytotoxic constituents from the roots of Eurycoma longifolia” (Bioorg Med Chem Lett, 2014).

Key:
[1] = tested on: HeLa; assay: Cytotoxicity against human HeLa cells assessed as cell viability at 10 uM by SRB assay; assay type: functional; conditions: read-out: Activity
In short: (§1)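 Modified sulforhodamine B (SRB) protein-stain assay. Each human cancer line was exposed to 1, 10 and 100 µM of each isolated root constituent. The read-out is relative cell viability (%), reported as mean ± error.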

[2] = tested on: HeLa; assay: Cytotoxicity against human HeLa cells assessed as cell viability at 100 uM by SRB assay; assay type: functional; conditions: read-out: Activity; in short: as §1
[3] = tested on: A549; assay: Cytotoxicity against human A549 cells assessed as cell viability at 100 uM by SRB assay; assay type: functional; conditions: read-out: Activity; in short: as §1
[4] = tested on: A549; assay: Cytotoxicity against human A549 cells assessed as cell viability at 10 uM by SRB assay; assay type: functional; conditions: read-out: Activity; in short: as §1
[5] = tested on: HeLa; assay: Cytotoxicity against human HeLa cells assessed as cell viability at 1 uM by SRB assay; assay type: functional; conditions: read-out: Activity; in short: as §1
[6] = tested on: A549; assay: Cytotoxicity against human A549 cells assessed as cell viability at 1 uM by SRB assay; assay type: functional; conditions: read-out: Activity; in short: as §1
[7] = tested on: HeLa; assay: Cytotoxicity against human HeLa cells by SRB assay; assay type: functional, cell-based

| Structure (SMILES) | viability at 10 µM [1] | viability at 100 µM [2] | viability at 100 µM [3] | viability at 10 µM [4] | viability at 1 µM [5] | viability at 1 µM [6] | IC50 [7] |
| --- | --- | --- | --- | --- | --- | --- | --- |
| CC1=CC(=O)O[C@H]1[C@@]1(C)C[C@H]2OC(=O)[C@H](O)[C@@]3(O)[C@@H](C)C(=O)C(O)=C1[C@@]23CO | 103% | 106% | 103% | 104% | 102% | 102% |  |
| C=C1[C@@H](O)[C@@]2(O)OC[C@]34[C@H]2[C@@]2(C)[C@H](O)C(=O)C=C(C)[C@@H]2C[C@H]3OC(=O)[C@H](O)[C@@]14O [EURYCOMANONE] | 97.5% | 47% | 87.2% | 101% | 101% | 96.8% |  |
| C=C1C(=O)C(O)=C2[C@@](C)([C@@H]3OC(=O)C=C3C)C[C@H]3OC(=O)[C@H](O)[C@]1(O)[C@@]23CO | 104% | 101% | 100% | 102% | 102% | 100% |  |
| CC1=CC(=O)[C@@H](O)[C@]2(C)[C@H]3[C@]4(O)OC[C@@]35[C@@H](C[C@@H]12)OC(=O)[C@H](O)[C@@]5(O)[C@]1(CO1)[C@H]4O | 101% | 61.7% | 99.1% | 102% | 101% | 96.2% |  |
| CC1=CC(=O)[C@@H](O)[C@]2(C)[C@H]3[C@]4(O)OC[C@@]35[C@@H](C[C@@H]12)OC(=O)[C@H](O)[C@@]5(O)[C@H](C)[C@H]4O [PASAKBUMIN C] | 102% | 101% | 99.8% | 101% | 99.8% | 99.2% |  |
| CC1=CC(=O)O[C@H]1[C@@]1(C)C[C@H]2OC(=O)[C@H](O)[C@@]3(O)[C@@H](C)[C@@H](O)[C@H](O)[C@H]1[C@@]23C | 104% | 103% | 100% | 102% | 104% | 102% |  |
| CC1=CC(=O)[C@@H](O)[C@]2(C)[C@H]3[C@@H](O)[C@H](O)[C@H](C)[C@]4(O)[C@@H](O)C(=O)O[C@H](C[C@@]12O)[C@]34C | 103% | 100% | 99.3% | 101% | 101% | 99.8% |  |
| C[C@H]1[C@H]2OC(=O)[C@@H]1[C@]1(C)C(=O)C=C3[C@@](C)(O)C[C@H](O)[C@@H](O)[C@]3(C)C1[C@H]2O (some centres not stated) | 102% | 102% | 101% | 102% | 101% | 96.6% |  |
| COc1cccc2c1C(=O)c1c(O)c3c(c(O)c1C2=O)C[C@@](O)(C(=O)CO)C[C@@H]3O[C@H]1C[C@H](N)[C@@H](O)[C@H](C)O1 [EPIRUBICIN] | 24.3% |  |  | 0.61% |  |  |  |
| C=C1C[C@H](O)[C@@H](O)[C@]2(C)[C@H]3[C@@H](O)[C@H](O)[C@H](C)[C@@H]4C(=O)O[C@H]([C@H](O)[C@@H]12)[C@]34C | 101% | 98.7% | 101% | 101% | 99.7% | 96.8% |  |
| CC1=CC(=O)[C@@H](O)[C@@]2(C)[C@H]1CC(=O)[C@@]1(C)[C@H]3C(=O)O[C@H]([C@@H]3C)[C@H](O)[C@@H]12 [EURYCOMALACTONE] | 77.7% | 44.5% | 41.5% | 71.5% | 105% | 101% |  |
| CC1=CC(=O)[C@@H](O)[C@]2(C)[C@H]3[C@@H](O)[C@H](O)[C@H](C)[C@]4(O)[C@@H](O)C(=O)O[C@H](C[C@@H]12)[C@]34C | 71.6% | 21% | 43.3% | 86.4% | 101% | 99.5% | 48.2 µM |
| CC1=CC(=O)O[C@H]1[C@@]1(C)C[C@H]2OC(=O)[C@H](O)[C@@]3(O)[C@H](C)C(=O)C(O)=C1[C@@]23CO | 104% | 106% | 104% | 104% | 102% | 101% |  |
| CC1=C2C[C@H]3OC(=O)[C@H](O)[C@@]4(O)[C@@H](C)[C@]5(O)C(=O)OC[C@]34C5[C@@]2(C)[C@H](O)[C@@H](O)C1 (some centres not stated) | 105% | 103% | 103% | 103% | 106% | 103% |  |
| CC1=CC(=O)[C@@H](O)[C@@]2(C)[C@H]1[C@@H](O)[C@H]1OC(=O)C3[C@@H](C)[C@H](O)[C@H](O)[C@H]2[C@]31C (some centres not stated) [LONGILACTONE] | 102% | 66.9% | 66.1% | 99.8% | 101% | 99.7% |  |
